# In the library only some 3.7% were active in any assay of this set; here they are far more common.
# Exocytosis inh = LAMP-1 surface exposure blockers, TALL-104 cells – cell-based, flow cytometry, MLPCN library, primary screen; 360,000 compounds, 0.66% hits; inhibition, % at 10 µM; TALL-104 LAMP-1 surface exposure; cells stimulated with thapsigargin and PMA;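 active means inhibition above about 55%, limit read from the data; inconclusive means no clear call, values can overlap the other calls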
# MC4R ag barr = MC4R agonists recruiting beta-arrestin, primary screen, cell-based, luminescence, agonist arm of biased-ligand search; 360,000 compounds, 0.98% hits; U2OS MC4R beta-arrestin complementation; percent of melanotan II response, DMSO zero; activation, % at 8.9 µM; AID 540308, 2011; Melanocortin receptor 4 (Homo sapiens), P32245;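 active means activation above a per-plate cutoff, the mean activation of sample wells on that plate plus 3 SD, cut at about 8% in these data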
# MC4R antag cAMP = MC4R antagonists of cAMP signaling, primary screen, cell-based, TR-FRET, antagonist arm of biased-ligand search; Melanocortin receptor 4 (Homo sapiens), P32245; MC4R-expressing cells, MTII-stimulated cAMP, LANCE TR-FRET; 360,000 compounds, 0.48% hits; AID 540295, 2011; inhibition, % at 6.5 µM;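 active means inhibition above its plate's cutoff, the mean of tested wells on that plate plus 3 SD, cut at about 29% in these data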;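 further: 0% = Melanotan II alone and 100% = Melanotan II plus saturating MCL0020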
#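 System: U2OS cells stably expressing human melanocortin 4 receptor (MC4R). Reagent: Melanotan II challenge after compound preincubation. Doses: 6.5 µM. Times: 30-min compound, 1-h challenge, 1-h detection, room temperature. Measured by: TR-FRET with Eu-cAMP and labeled anti-cAMP, 671 nm. Replicates: singlicate.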
# EBI2 antag = EBI2 receptor antagonists, beta-arrestin recruitment, primary screen, cell-based, luminescence, 7a,25-OHC stimulation, uHTS; AID 651636, 2012; 360,000 compounds, 0.81% hits; 7a,25-OHC stimulated; inhibition, % at 5 µM; G-protein coupled receptor 183 (Homo sapiens), P32249; in the data active means inhibition above about 38%;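 further: enzyme fragment complementation signal reports receptor beta-arrestin coupling in cells; 0% = agonist plus DMSO wells and 100% = wells without agonist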
# Target sequence (P32249 whole entry, looked up, the tested form may be a part): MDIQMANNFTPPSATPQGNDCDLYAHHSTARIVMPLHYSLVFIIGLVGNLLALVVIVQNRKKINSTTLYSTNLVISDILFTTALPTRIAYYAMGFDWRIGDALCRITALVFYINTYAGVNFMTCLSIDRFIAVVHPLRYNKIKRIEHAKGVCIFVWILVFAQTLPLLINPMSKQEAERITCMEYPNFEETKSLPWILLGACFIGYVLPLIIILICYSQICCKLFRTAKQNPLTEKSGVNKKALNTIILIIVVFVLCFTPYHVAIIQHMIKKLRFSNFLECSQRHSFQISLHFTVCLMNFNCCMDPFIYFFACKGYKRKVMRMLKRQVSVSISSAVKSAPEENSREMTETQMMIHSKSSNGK
# Myeloid diff 2 = induction of myeloid progenitor differentiation, primary screen, cell-based, flow cytometry, MLPCN library; ER-HoxA9 myeloid progenitors, lysozyme-GFP differentiation; calls only at 10 µM; 360,000 compounds, 1% hits; AID 624256, 2012;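 active means normalized GFP-positive differentiation at or above the plate's own cutoff, the solvent-only control mean plus 3 SD; inconclusive means no clear call, values can overlap the other calls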;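 further: cells exposed to compound for four days before flow analysis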
# Numbers without * were called inactive; i = inactive; ? = inconclusive; · = no result shown; + = active, no number; ! = repeats disagree.
SMILES,Exocytosis inh,MC4R ag barr,MC4R antag cAMP,EBI2 antag,Myeloid diff 2
Cc1ccc(C(=O)N/C(=C/c2cccnc2)C(=O)N2CCCCCC2)cc1,0.3,-3.6,0.3,-0.2,i
COc1ccc(C(=O)NCCc2c[nH]c3ccccc23)cc1,-4.8,-1.5,-3.5,33.3,i
COc1ccc(CNC(=S)Nc2ccccc2-c2ccccc2)cc1,-0.6,-1.4,8.6,-4.4,i
Cc1cccc(C)c1NC(=O)c1cccc(COc2cc(Cl)ccc2Cl)c1,-3.3,12.5*,-4.2,-2.7,i
COc1cccc(CNC(=O)c2ccc(F)c(S(=O)(=O)N3CCCCC3)c2)c1,-14.4,-0.3,3.9,10.1,i
CCN(CC)c1ccc2cc(-c3nnc(-c4ccncc4)o3)c(=O)oc2c1,1.3,-1.4,-6.7,0.7,+
C/C(=N/Nc1ccc([N+](=O)[O-])cc1)c1c[nH]c2ccccc12,9.3,-2.7,21.7,34.7,+
COc1ccc(N2C(=O)CC(Sc3n[nH]c(-c4cccc(C)c4)n3)C2=O)cc1 (stereo not drawn),94.8*,0.6,5.7,5.7,i
O=C(/C(=C\c1ccccc1)c1nc2ccccc2[nH]1)c1ccc(Cl)cc1,46.5,0.7,4.0,47.9*,?
CC(=O)Nc1ccc(S(=O)(=O)N2CCSC2c2ccc(C)cc2)cc1 (stereo not drawn),0.3,0.3,1.9,-4.9,i
Cc1ccc(NC(=S)Nc2cccc3ccccc23)cc1,-23.2,3.5,1.3,19.0,i
COc1ccccc1NS(=O)(=O)c1cc([N+](=O)[O-])ccc1N/N=C/c1c(C)[nH]c2ccccc12,32.2,4.5,6.4,39.1*,+
N#C/C(=C/C1=C(N2CCOCC2)C(=C/c2ccc(Cl)cc2Cl)/CC1)C(=O)Nc1ccccc1F,5.5,-3.7,0.4,18.3,+
Cc1[nH]c2ccccc2c1/C=N/NC(=O)c1cccc([N+](=O)[O-])c1,0.2,-0.8,5.7,-9.2,i
CN(C)CCCNS(=O)(=O)c1ccc(NC2CCCCCC2)c([N+](=O)[O-])c1,60.1*,-1.2,6.0,-2.3,?
O=C(NC1CCCCC1)c1ccc([N+](=O)[O-])o1,-0.8,-1.0,9.2,-5.8,+
CCN(C(=O)c1ccc(C(C)(C)C)cc1)c1nnc(Cn2nnc3ccccc32)s1,4.7,-0.3,1.3,5.9,+
Cc1ccc(SC/C(O)=C(\C#N)c2nc3ccccc3n2C)cc1,-3.6,8.3*,6.7,3.9,i
COc1cccc(-c2nnc(SCC(=O)Nc3ccc(OC)c(OC)c3)n2N)c1,0.9,1.0,16.1,4.1,+
COc1ccc(/C=c2\s/c(=C/C(=O)c3ccc(C)cc3)[nH]c2=O)c(OC)c1,1.7,-3.0,-6.8,8.8,+
COC(=O)/C(=C\c1ccc(O)cc1)c1nc2ccccc2[nH]1,-3.7,-2.0,0.8,-0.2,i
CCCCC(=O)OCC(=O)c1[nH]c(C)c(C(C)=O)c1C,-1.2,-2.7,-0.3,-0.1,i
O=[N+]([O-])c1ccc(NCCOc2ccccc2Cl)nc1,25.4,-0.3,-1.5,4.6,+
CCOc1ccc2oc(C(=O)N3CCN(c4ccccc4OCC)CC3)c(C)c2c1,-5.4,-1.8,2.0,27.1,i
CC(=O)Nc1cc[n+](C(C)C(=O)c2ccc(Br)cc2)cc1 (stereo not drawn),-2.4,-2.3,1.8,3.3,+
SMILES,Exocytosis inh,MC4R ag barr,MC4R antag cAMP,EBI2 antag,Myeloid diff 2
CCN1CCN(C(=O)c2cc3c(-c4ccc(Cl)cc4)nn(C)c3s2)CC1,5.1,3.4,-2.4,24.2,+
CC(=O)Nc1ccc2nc3c(=O)n(C)c(=O)n(C)c3nc2c1,3.6,-0.4,-10.9,-2.6,+
COc1cc(S(=O)(=O)N2CCC(c3nc4ccccc4s3)CC2)ccc1S(=O)(=O)NC1CCCC1,3.4,-2.4,-0.4,5.9,i
CCOC(=O)/C(=C/c1ccc(N2CCC(c3ccccc3)=N2)cc1)C(C)=O,5.0,2.0,0.1,49.4*,i
CCOC(=O)C1=C(CSc2nccn2C)NC(=O)NC1c1ccc2c(c1)OCO2 (stereo not drawn),-0.6,9.2*,4.5,-7.2,i
N#C/C(=C/C=C/c1ccccc1)C(=O)Nc1ccccc1,-1.8,1.8,4.7,6.0,+
CCn1c(COC(=O)CNC(=O)c2cc(OC)c(OC)c(OC)c2)nc2cc(S(=O)(=O)N(C)C)ccc21,-2.6,-2.6,9.8,-8.6,i
Cc1cc(N/N=C/c2ccc(O)cc2O)nc(-n2nc(C)cc2C)n1,-0.1,-3.3,-25.8,84.5*,i
COc1ccccc1N(C(=O)CCl)c1cn(C(C)=O)c2ccccc12,27.4,8.6*,5.9,-8.2,i
COc1ccc(-c2oc3ccc(N4CCOCC4)cc3c2C#Cc2ccc(N)cc2)cc1,-1.0,-1.0,10.2,27.8,+
COc1ccc(C(=O)N2CC(c3ccc(Cl)cc3)CC2=O)cc1 (stereo not drawn),-2.4,1.5,16.4,12.6,i
O=C(COC(=O)c1cc(S(=O)(=O)N2CCOCC2)ccc1Cl)c1ccc[nH]1,-6.2,1.1,4.2,0.0,+
CCCn1nc(C(=O)Nc2nc(-c3ccccn3)cs2)c2ccccc2c1=O,-0.3,-1.0,-1.9,-30.2,+
CCc1c(C(=O)N/N=C/c2ccc(OCc3ccc(F)cc3)c(OC)c2)nnn1-c1nonc1N,-1.1,-0.7,11.3,32.9,i
Nc1ccc2c3c(cccc13)CC2,-1.9,-1.4,6.0,-9.4,+
Cc1ccc(S(=O)(=O)N2CCCC2C(=O)NCc2ccncc2)cc1 (stereo not drawn),-4.6,-0.1,15.8,2.3,?
Cc1ccc(S(=O)(=O)N2CCN(C(=O)c3ccccc3)CC2)cc1,1.7,-1.6,8.3,-38.1,+
O=C(O)CCCN1C(=O)/C(=C/c2ccncc2)SC1=S,-0.1,-1.1,-3.6,-8.1,i
CCN1C(=O)/C(=C/N2CCc3ccccc3C2)SC1=S,7.0,0.5,3.4,5.5,i
Cn1nc(-c2ccc(Cl)cc2)c2cc(C(=O)N3CCN(C(=O)c4ccco4)CC3)sc21,-2.8,-0.5,3.5,20.9,+
